Compound activity deposited in PubChem BioAssay by several laboratories.
NS3 helicase inh: HCV NS3 helicase inhibition; NS3 helicase DNA unwinding, Cy5 molecular beacon fluorescence; inhibition, % at 10.9 µM; hit rate 0.56% among 290,000;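 active = inhibition above the mean of all tested compounds plus 3 SD, set per campaign, cut at about 35% in these data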;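 note: 0% = DMSO wells and 100% = thioflavine S control wells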
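Control set: DMSO versus 110 µM thioflavine S; Material: NS3 helicase fragment of HCV; Measured by: Cy5 fluorescence at 0 and 60 min, beacon hairpin quenching; Read-out basis: percent inhibition from t60/t0 fluorescence ratio; Times: reaction time 60 min, 25 °C; Repeats: single replicate; Compound dosing: single dose, 10.9 µM nominal final, DMSO 0.8% final.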
NR3A LBD binder: modulates the human NR3A ligand-binding domain. AID 1259313. hit rate 2.5% among 340,000. NR3A LBD differential scanning fluorimetry, Tm shift; 0% = protein alone, 100% = glycine-bound protein. Tm shift relative to glycine control, % at 25 µM;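 active = melting temperature shift of at least 10% of the positive control shift, at one fixed dose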
EBNA-1 inh: blocks EBNA-1 binding to DNA; EBNA-1 DNA binding, fluorescence polarization; hit rate 0.34% among 300,000; inhibition, % at 14.8 µM; in the data active = inhibition above about 28%
ZTA counter: counter-screen for EBNA-1 inhibitors: inhibitors of Epstein-Barr virus ZTA; inhibition, % at 11 µM; P03206; ZTA-DNA binding, fluorescence polarization; hit rate 0.15% among 320,000; AID 2234; in the data active = inhibition above about 33%
Target sequence (P03206 whole entry, looked up): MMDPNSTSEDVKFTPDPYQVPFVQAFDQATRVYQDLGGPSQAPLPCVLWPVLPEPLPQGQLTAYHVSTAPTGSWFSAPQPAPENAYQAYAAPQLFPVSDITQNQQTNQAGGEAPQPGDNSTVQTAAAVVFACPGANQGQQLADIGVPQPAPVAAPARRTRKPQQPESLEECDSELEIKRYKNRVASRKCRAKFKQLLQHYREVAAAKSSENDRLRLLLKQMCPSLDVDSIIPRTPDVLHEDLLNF
DNA FID counter: displaces DNA intercalator in HCV helicase counter-screen. inhibition, % at 7.9 µM. AID 1845. hit rate 0.17% among 290,000. DNA fluorescent intercalator displacement, fluorescence; in the data active = inhibition above about 37%;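 note: 0% = vehicle and 100% = reference compound; higher means more ethidium bromide displaced from hairpin DNA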
FGF22 binding: binders of recombinant human FGF22 by thermal shift; SYPRO orange fluorescence; percent of sucrose octasulfate shift, DMSO zero; activity (Tm shift, normalised), % at 9.99 µM; hit rate 1.5% among 340,000;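 active = mean Tm shift, scaled 0 neutral to 100 positive control, at about 1.3% or above, every replicate too, limit read from the data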
Target sequence (Q9HCT0 whole entry, looked up): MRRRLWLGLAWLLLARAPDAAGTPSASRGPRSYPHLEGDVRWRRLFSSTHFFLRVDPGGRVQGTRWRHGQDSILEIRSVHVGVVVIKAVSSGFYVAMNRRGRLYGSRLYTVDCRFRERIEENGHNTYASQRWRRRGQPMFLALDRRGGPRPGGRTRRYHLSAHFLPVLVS
* = called active by the depositor; . = no result given; ! = not active in a repeat. Most compounds without a hit are left out; they make up all but 3.6% or so of the library.

SMILES	NS3 helicase inh	NR3A LBD binder	EBNA-1 inh	ZTA counter	DNA FID counter	FGF22 binding
CCNC(=O)C[C@H]1C=C[C@H](NS(=O)(=O)c2ccc(F)cc2)[C@H](CO)O1	.	.	.	.	.	0.0
O=C(CNc1cccc2ccccc12)N/N=C/c1ccccn1	21.1	-0.9	4.3	10.4	-2.1	0.2
CC1(C)C2CC=C(/C=N/NC(=O)c3ccccc3Br)C1C2 (stereo unspecified)	4.1	2.9	-7.2	-3.3	-1.5	43.4*
COc1ccc(Nc2nc3ccccc3c(=O)s2)c(OC)c1	-2.5	-0.2	1.6	-10.8	-0.6	.
O=C(C[C@H]1C[C@@H]2c3cc(NC(=O)C4CCC4)ccc3O[C@@H]2[C@@H](CO)O1)NCc1ccccc1F	.	.	.	.	.	-0.2
Cc1cc(Nc2ncc(Cl)cc2Cl)n(-c2ccccc2)n1	7.6	10.6*	-7.9	-6.6	-16.5	-0.1
Fc1cccc(Nc2ncnc3c2cnn3-c2ccccc2)c1	.	27.9*	-1.5	15.9	.	-0.1
COc1ccc(OCCCC(=O)Nc2ccc(S(=O)(=O)N3CCOCC3)cc2)cc1	.	11.0*	.	7.5	.	0.0
COc1ccc(N2C(=O)CC(Sc3nnc(-c4ccccc4F)n3C)C2=O)cc1 (stereo unspecified)	9.6	-0.2	-9.8	-8.9	-17.1	43.5*
Cc1cc(C)c2sc(NC(=O)c3ccc([N+](=O)[O-])o3)nc2c1	-111.3	14.8*	0.6	-1.8	-1.9	0.8
CCOc1ccc(S(=O)(=O)NCCC(=O)NCCOc2ccccc2)cc1	.	65.0*	-1.7	-4.1	.	-0.7
O=C1C2=C(NC(=S)NC2c2ccc(Cl)cc2)NC(c2ccc(Cl)cc2)N1c1ccc(Cl)cc1 (stereo unspecified)	-39.9	21.9*	-5.9	11.4	1.3	.
O=C(COc1ccc(/C=N/NC(=O)c2ccccc2O)cc1)Nc1ccc([N+](=O)[O-])cc1	8.7	37.4*	17.0	6.0	-0.4	0.2
O=C(c1cc(=O)c2ccccc2o1)N1CCN(c2cccc(Cl)c2)CC1	-8.8	0.6	-5.2	-2.7	-30.3	43.3*
COc1cccc(NC(=O)/C=C/c2ccccc2[N+](=O)[O-])c1	-7.2	26.8*	9.5	-10.4	1.8	0.5
C[C@@H]1CCCCO[C@H](CN(C)Cc2ccccc2)[C@@H](C)CN([C@@H](C)CO)C(=O)c2cc(NC(=O)Nc3ccccc3)ccc2O1	.	.	.	.	.	0.0
O=C(CCN1CCCCC1)N[C@@H]1CC[C@@H](CCNS(=O)(=O)c2ccccc2)O[C@H]1CO	.	.	.	.	.	0.0
O=C(Nc1ccncc1)Nc1cccc(F)c1	-0.1	14.2*	.	.	-0.5	-0.2
Cc1[nH]n(-c2ccc(Br)cc2)c(=O)c1C=Nc1ccc(S(=O)(=O)Nc2nccs2)cc1	-1.9	26.7*	3.0	-0.8	1.9	.
CCOc1ccc(CNc2ccc(N3CCN(Cc4ccccc4)CC3)cc2)cc1	-60.7	0.4	-7.3	-7.8	11.5	-0.3
CC(C)C#Cc1cnc2c(c1)C(=O)N([C@@H](C)CO)C[C@@H](C)[C@H](CN(C)C(=O)Nc1cc(F)ccc1F)O2	.	.	.	.	.	-0.3
C[C@@H]1CN([C@H](C)CO)C(=O)Cc2cc(NC(=O)Cc3cn(C)c4ccccc34)ccc2O[C@@H]1CN(C)Cc1ccc(Cl)c(Cl)c1	.	.	.	.	.	-0.6
Nc1ccccc1N=c1ssnc1Cl	-7.7	-1.0	.	.	1.5	0.0
C[C@@H]1CN([C@H](C)CO)C(=O)CCCn2nncc2CO[C@@H]1CN(C)C(=O)Nc1cccc(Oc2ccccn2)c1	.	.	.	.	.	-0.1
O=C(COc1ccc(/C=N/NC(=O)c2ccncc2)cc1)Nc1cccc([N+](=O)[O-])c1	-5.7	16.5*	-9.3	-9.3	-7.8	-0.1
SMILES	NS3 helicase inh	NR3A LBD binder	EBNA-1 inh	ZTA counter	DNA FID counter	FGF22 binding
Cc1ccc(S(=O)(=O)N(C)C[C@H]2Oc3ccc(NS(=O)(=O)c4cccs4)cc3CC(=O)N([C@H](C)CO)C[C@@H]2C)cc1	.	.	.	.	.	0.1
C1CCC(Nc2nc3nonc3nc2N2CCSCC2)C1	22.1	-0.3	-2.2	3.9	1.5	0.0
CCOCCCn1c(=NC(=O)c2cccnc2)c(C(=O)OCC)cc2c(=O)n3ccccc3nc21	6.5	14.0*!	-11.4	1.7	-23.2	0.1
CCOC(=O)C1(CCOc2ccccc2)CCN(Cc2ccncc2)CC1	-8.8	-2.5	3.1	-5.6	-15.5	0.2
O=C(Nc1ccc(-c2nc3ccccc3[nH]2)cc1)c1ccc2c(c1)OCO2	-47.0	30.2*	25.9	27.7	14.8	0.4
CCOCCCN1CN(Cc2ccco2)CNC1=S	5.8	0.3	-3.5	3.6	-3.5	43.0*
COc1ccc(-c2nnc(SCC(=O)/C(C#N)=C(\C)N)o2)cc1	4.8	12.7*	7.1	-2.5	-3.0	.
CC(C)c1ccc(NC2CCCN(C(=O)CN3C(=O)CSC3=O)C2)cc1 (stereo unspecified)	-5.2	-4.3	-5.8	1.9	-19.7	-0.2
O=C(CCN1C(=O)c2cccc3cccc(c23)C1=O)NCc1ccco1	1.1	0.6	13.4	5.3	-7.8	43.6*
Cc1ccc(S(=O)(=O)N2CCCCC2CCNC(=O)C(=O)NCc2ccco2)cc1 (stereo unspecified)	.	18.1*	-10.8	-25.8	.	-0.2
CO[C@@H]1CN(C)C(=O)c2ccc(NC(=O)Nc3c(C)noc3C)cc2OC[C@@H](C)N(CC2CC2)C[C@H]1C	.	.	.	.	.	-0.3
O=C(NC1CCS(=O)(=O)C1)c1cccc(S(=O)(=O)N2CCCC2)c1 (stereo unspecified)	-3.8	3.5	-3.0	9.3	0.6	43.2*
CCCC(=O)N1CC2(C1)CN(C(=O)C1CCCCC1)[C@@H](CO)c1[nH]c3cc(OC)ccc3c12	.	.	.	.	.	-0.1
COc1cc(C(=O)NCc2ccc(C)cc2)ccc1OC(F)F	-0.9	11.5*	13.7	-1.8	-2.5	.
O=C(N/N=C/c1cc(Cl)ccc1O)c1ccc(Br)cc1	2.9	7.9	-11.3	0.3	-10.1	.
C[C@H]1CN([C@@H](C)CO)C(=O)c2cc(NS(C)(=O)=O)ccc2O[C@@H]1CN(C)Cc1ccc(Cl)c(Cl)c1	.	.	.	.	.	0.1
C/C(=N\NC(=O)c1cccc(F)c1)c1cccc(NC(=O)c2ccc(F)cc2)c1	-1.1	-4.8	0.7	-20.0	13.5	43.0*
COCC#Cc1ccc2c(c1)O[C@@H](CN(C)C(=O)C1CC1)[C@H](C)CN([C@H](C)CO)S2(=O)=O	.	.	.	.	.	0.0
O=C(Nc1ccc2c(c1)OCO2)N[C@H]1CC[C@H](CCNC(=O)C2CC2)O[C@H]1CO	.	.	.	.	.	-0.2
COc1ccccc1Oc1cc(-n2nc(C)cc2C)ncn1	4.9	10.4*	5.7	-8.5	-18.2	.
Fc1ccc(Nc2nc3ccccc3s2)cc1	-9.1	19.5*	5.8	-0.4	-2.2	42.4
C[C@@H]1CN([C@H](C)CO)C(=O)c2cccc(NC(=O)Nc3ccc(C(F)(F)F)cc3)c2O[C@H]1CN(C)C(=O)Nc1ccc(C(F)(F)F)cc1	.	.	.	.	.	0.8
Cc1ccc(S(=O)(=O)N(C)C[C@@H]2Oc3ccc(NC(=O)Cn4cnnn4)cc3C(=O)N([C@@H](C)CO)C[C@@H]2C)cc1	.	.	.	.	.	0.1
CNC[C@@H]1Oc2c(NC(=O)c3nc4ccccc4s3)cccc2C(=O)N([C@H](C)CO)C[C@@H]1C	.	.	.	.	.	0.1
CO[C@H]1CN(C)C(=O)c2cc(NC(C)=O)ccc2OC[C@@H](C)N(C(=O)CN2CCOCC2)C[C@@H]1C	.	.	.	.	.	0.0
COCC(=O)N(C)C[C@@H]1Oc2cc(C#CC(C)(C)O)ccc2S(=O)(=O)N([C@H](C)CO)C[C@@H]1C	.	.	.	.	.	0.0
